Measured values published in ChEMBL document CHEMBL4765491, “Discovery of Potent and Selective Methylenephosphonic Acid CD73 Inhibitors” (J Med Chem, 2021).

Tests used:
5'-nucleotidase = 5'-nucleotidase (Homo sapiens, UniProt P21589); experiment: Inhibition of human CD73 expressed in CHO cells incubated for 60 mins before addition of AMP and further incubated for 60 mins by colorimetric assay; type: cell-based
In short: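 Thawed stable CD73-CHO cells in HEPES pH 7.4 saline buffer with 0.1% glucose, 1500 cells/well. Preincubated 60 min at 37 °C with 16-point 1:3 compound dilutions (final 100–0 or 0.1–0 μM; 10 or 2% DMSO). 25 μM AMP then added, 60 min at 37 °C/5% CO2. Supernatant phosphate measured with PiColorLock Gold. Activity normalized to DMSO and no-cell wells. IC50 from a four-parameter fit.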

[1] = Half life in Sprague-Dawley rat at 0.25 to 0.5 mg/kg, iv measured up to 24 hrs by LC-MS/MS analysis; type: ADME, organism-based; conditions: in vivo, dose 0.25-0.5 mg/kg
In short: (§1)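 Male SD rats (0.27–0.30 kg), acclimated. Single IV bolus via femoral vein at 0.25 or 0.5 mg/kg in 31.6% DMA/36.8% ethanol/31.6% PEG. Jugular blood at predose, 5, 15, 30 min, 1, 2, 4, 6, 8, 24 h, collected into K2-EDTA; plasma spun at 4 °C, stored −80 °C until analysis.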

[2] = Clearance in Sprague-Dawley rat at 0.25 to 0.5 mg/kg, iv measured up to 24 hrs by LC-MS/MS analysis; type: ADME, organism-based; conditions: in vivo, dose 0.25-0.5 mg/kg; in short: as §1

Chain of 5'-nucleotidase (P21589 whole entry): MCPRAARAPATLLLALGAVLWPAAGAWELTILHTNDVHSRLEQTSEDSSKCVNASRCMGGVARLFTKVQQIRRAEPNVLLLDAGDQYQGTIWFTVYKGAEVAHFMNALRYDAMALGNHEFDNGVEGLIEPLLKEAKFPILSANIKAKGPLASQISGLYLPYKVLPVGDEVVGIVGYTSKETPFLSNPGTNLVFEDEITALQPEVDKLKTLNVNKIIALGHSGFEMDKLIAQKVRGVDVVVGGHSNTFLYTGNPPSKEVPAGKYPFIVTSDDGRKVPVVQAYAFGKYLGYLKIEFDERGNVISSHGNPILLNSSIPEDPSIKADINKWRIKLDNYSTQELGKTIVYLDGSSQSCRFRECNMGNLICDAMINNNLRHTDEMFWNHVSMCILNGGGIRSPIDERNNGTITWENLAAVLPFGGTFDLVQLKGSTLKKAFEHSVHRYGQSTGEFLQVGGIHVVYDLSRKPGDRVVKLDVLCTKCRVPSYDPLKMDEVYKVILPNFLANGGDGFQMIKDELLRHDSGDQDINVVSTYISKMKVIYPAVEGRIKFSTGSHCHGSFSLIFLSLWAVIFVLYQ

IC50 (5'-nucleotidase) | half-life [1] | clearance [2] | SMILES
3500 nM |  |  | Cc1ccccc1-c1nc(NC2CCCC2)c2ncn([C@@H]3O[C@H](COCP(=O)(O)O)[C@@H](O)[C@H]3O)c2n1
46 nM |  |  | O=P(O)(O)COC[C@H]1O[C@@H](n2cnc3c(NCc4ccccc4Cl)nc(Cl)nc32)[C@H](O)[C@@H]1O
45 nM |  |  | O=P(O)(O)COC[C@H]1O[C@@H](n2cnc3c(N4CCCC4)nc(Cl)nc32)[C@H](O)[C@@H]1O
4.5 nM |  |  | O=P(O)(O)COC[C@H]1O[C@@H](n2ncc3c(NC4CCCC4)cc(Cl)nc32)[C@H](O)[C@@H]1O
13 nM |  |  | O=P(O)(O)COC[C@H]1O[C@@H](n2cnc3c(NC4CCCC4)nc(COc4ccccc4)nc32)[C@H](O)[C@@H]1O
192 nM |  |  | CC(C)Nc1nc(Cl)nc2c1ncn2[C@@H]1O[C@H](COCP(=O)(O)O)[C@@H](O)[C@H]1O
382 nM |  |  | O=P(O)(O)COC[C@H]1O[C@@H](n2cnc3c(NCc4ccccn4)nc(Cl)nc32)[C@H](O)[C@@H]1O
588 nM |  |  | O=P(O)(O)COC[C@H]1O[C@@H](n2cnc3c(NC4CC4)nc(Cl)nc32)[C@H](O)[C@@H]1O
 | 4 h | 0.3 mL/min/kg | C[C@H](Nc1cc(Cl)nc2c1cnn2[C@@H]1O[C@H](COCP(=O)(O)O)[C@@H](O)[C@H]1O)c1ccc(F)cc1
33 nM |  |  | O=P(O)(O)COC[C@H]1O[C@@H](n2cnc3c(NC4CCCC4)cc(Cl)nc32)[C@H](O)[C@@H]1O
121 nM |  |  | O=P(O)(O)COC[C@H]1O[C@@H](n2cnc3c(NCCc4ccccc4F)nc(Cl)nc32)[C@H](O)[C@@H]1O
 | 4.5 h | 0.333 mL/min/kg | C[C@H](Nc1nc(Cl)nc2c1cnn2[C@@H]1O[C@H](COCP(=O)(O)O)[C@@H](O)[C@H]1O)c1ccc(F)cc1
84 nM |  |  | O=P(O)(O)COC[C@H]1O[C@@H](n2cnc3c(N[C@@H]4CCOC4)nc(Cl)nc32)[C@H](O)[C@@H]1O
148 nM |  |  | O=P(O)(O)COC[C@H]1O[C@@H](n2cnc3c(N4CCOCC4)nc(Cl)nc32)[C@H](O)[C@@H]1O
65 nM | 1.2 h | 2.33 mL/min/kg | C[C@H](Nc1nc(Cl)nc2c1ncn2[C@@H]1O[C@H](COCP(=O)(O)O)[C@@H](O)[C@H]1O)c1ccccc1
245 nM |  |  | O=P(O)(O)COC[C@H]1O[C@@H](n2cnc3c(NC4CCCC4)nc(-c4ccccc4)nc32)[C@H](O)[C@@H]1O

IC50 (5'-nucleotidase) | half-life [1] | clearance [2] | SMILES
201 nM |  |  | Cn1cc(CNc2nc(Cl)nc3c2ncn3[C@@H]2O[C@H](COCP(=O)(O)O)[C@@H](O)[C@H]2O)cn1
46 nM |  |  | CN(Cc1ccccc1Cl)c1nc(Cl)nc2c1ncn2[C@@H]1O[C@H](COCP(=O)(O)O)[C@@H](O)[C@H]1O
26 nM | 0.97 h | 6.17 mL/min/kg | O=P(O)(O)COC[C@H]1O[C@@H](n2cnc3c(NC4CCCC4)nc(Cl)nc32)[C@H](O)[C@@H]1O
124 nM |  |  | O=P(O)(O)COC[C@H]1O[C@@H](n2cnc3c(NCC4CCCC4)nc(Cl)nc32)[C@H](O)[C@@H]1O
> 10000 nM |  |  | O=P(O)(O)COC[C@H]1O[C@@H](n2cnc3c(NC4CCCC4)nc(COC4CCNC4)nc32)[C@H](O)[C@@H]1O (stereo partly specified)
110 nM |  |  | O=C(O)C(OC[C@H]1O[C@@H](n2cnc3c(NCc4ccccc4)nc(Cl)nc32)[C@H](O)[C@@H]1O)P(=O)(O)O (stereo partly specified)
156 nM |  |  | C[C@@H](Nc1nc(Cl)nc2c1ncn2[C@@H]1O[C@H](COCP(=O)(O)O)[C@@H](O)[C@H]1O)c1ccccc1
3200 nM |  |  | Cn1cnnc1CNc1nc(Cl)nc2c1ncn2[C@@H]1O[C@H](COCP(=O)(O)O)[C@@H](O)[C@H]1O
 | 2.4 h | 0.517 mL/min/kg | C[C@H](Nc1nc(Cl)nc2c1cnn2[C@@H]1O[C@H](COCP(=O)(O)O)[C@@H](O)[C@H]1O)c1ccccc1
105 nM |  |  | O=P(O)(O)COC[C@H]1O[C@@H](n2cnc3c(NCCc4ccccc4)nc(Cl)nc32)[C@H](O)[C@@H]1O
83 nM |  |  | O=P(O)(O)COC[C@H]1O[C@@H](n2cnc3c(NC4CCC4)nc(Cl)nc32)[C@H](O)[C@@H]1O
> 10000 nM |  |  | O=P(O)(O)CCOC[C@H]1O[C@@H](n2cnc3c(NCc4ccccc4)nc(Cl)nc32)[C@H](O)[C@@H]1O
58 nM |  |  | O=P(O)(O)COC[C@H]1O[C@@H](n2cnc3c(NCc4ccccc4)nc(Cl)nc32)[C@H](O)[C@@H]1O
118 nM |  |  | COCc1nc(NC2CCCC2)c2ncn([C@@H]3O[C@H](COCP(=O)(O)O)[C@@H](O)[C@H]3O)c2n1
> 10000 nM |  |  | O=P(O)(O)CCCOC[C@H]1O[C@@H](n2cnc3c(NCc4ccccc4)nc(Cl)nc32)[C@H](O)[C@@H]1O
173 nM |  |  | COc1ccccc1CCNc1nc(Cl)nc2c1ncn2[C@@H]1O[C@H](COCP(=O)(O)O)[C@@H](O)[C@H]1O

SMILES | IC50 (5'-nucleotidase) | half-life [1] | clearance [2]
O=C(O)C(OC[C@H]1O[C@@H](n2cnc3c(NCc4ccccc4)nc(Cl)nc32)[C@H](O)[C@@H]1O)C(=O)O | 1000 nM |  | 
O=P(O)(O)OP(=O)(O)OC[C@H]1O[C@@H](n2cnc3c(NCc4ccccc4)nc(Cl)nc32)[C@H](O)[C@@H]1O | 0.4 nM |  | 
